The source made the active and inactive calls. The rule behind the calls is not given here.
Key:
[1] = molecular target: Epidermal growth factor receptor (Homo sapiens, UniProt P00533, T790M); experiment: Inhibition of EGFR T790M mutant (unknown origin) preincubated for 5 mins followed by ATP addition for 30 mins by HTRF assay; type: protein assay
[2] = system: HepG2; experiment: Cytotoxicity against human HepG2 cells assessed as cell growth inhibition after 72 hrs by MTT assay; type: ADME, cell-based; conditions: HepG2, 72 h
[3] = molecular target: T1, Epidermal growth factor receptor (Homo sapiens, UniProt P00533); experiment: Inhibition of EGF-induced EGFR phosphorylation in human A431 cells at 1 uM preincubated for 1 hr followed by EGF addition for 15 mins by Western blot analysis; type: cell-based; conditions: A-431
Outline: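 A431 cells (5 x 10^5/well) were seeded overnight. They were exposed to 1 µM compound for 1 h at 37 °C, then immediately given EGF (20 ng/ml) for 15 min. Whole-cell lysates were made in Tris/NaCl/EDTA/SDS/deoxycholate/NP-40 buffer with aprotinin and PMSF, then cleared at 4 °C. Equal protein was run on SDS-PAGE and blotted for EGFR, p-EGFR and β-actin, with ECL detection.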

[4] = molecular target: T1, Epidermal growth factor receptor; experiment: Inhibition of wild type human EGFR preincubated for 5 mins followed by ATP addition for 30 mins by HTRF assay
[5] = Chemical stability of the compound assessed as compound remaining at 1 uM at pH 10 after 24 hrs by HPLC-HRMS method; type: physicochemical; conditions: buffer, read-out: Stability
Outline: (§1)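 Buffers were 0.2 M PBS at pH 7.4, 9.0 or 10.0, held at 37 °C. Compound stock was made in CH3CN, then diluted into pre-warmed buffer. Aliquots taken at regular time points were injected directly into LC-TOF MS, and percentage of parent compound remaining was read out.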

[6] = system: A549; experiment: Cytotoxicity against human A549 cells assessed as cell growth inhibition after 72 hrs by MTT assay; type: ADME, cell-based; conditions: A549, 72 h
[7] = Chemical stability of the compound assessed as compound remaining at 1 uM at pH 7.4 after 24 hrs by HPLC-HRMS method; type: physicochemical; conditions: buffer, read-out: Stability; outline: as §1
[8] = system: NCI-H1975; experiment: Antiproliferative activity against human NCI-H1975 cells expressing L858R/T790M mutant EGFR after 72 hrs by MTT assay; type: functional, cell-based; conditions: NCI-H1975, 72 h
[9] = Chemical stability of the compound assessed as compound remaining at 1 uM at pH 9 after 24 hrs by HPLC-HRMS method; type: physicochemical; conditions: buffer, read-out: Stability; outline: as §1
[10] = molecular target: T1, Epidermal growth factor receptor; experiment: Inhibition of EGF-induced EGFR phosphorylation in human A431 cells at 1 uM preincubated for 1 hr followed by compound washout for 5 hrs and subsequent EGF addition for 15 mins by Western blot analysis; type: cell-based; conditions: A-431
Outline: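 A431 cells (5 x 10^5/well) were seeded overnight and treated with 1 µM compound for 1 h at 37 °C. Cells were washed 10 times with fresh medium over 5 h, then stimulated with EGF (20 ng/ml) for 15 min. Lysates were made in RIPA-type buffer with protease inhibitors, and equal protein was immunoblotted for EGFR, p-EGFR and β-actin, with ECL detection.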

[11] = molecular target: Epidermal growth factor receptor (Homo sapiens, UniProt P00533, L858R); experiment: Inhibition of recombinant human EGFR L858R mutant expressed in baculovirus infected insect cells preincubated for 5 mins followed by ATP addition for 30 mins by HTRF assay
Outline: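 Purchased EGFR L858R kinase and substrate were preincubated with compound for 5 min in enzymatic buffer. ATP was then added to start the reaction, which ran 30 min at room temperature. It was stopped with EDTA-containing detection reagents, and HTRF detection ran for 1 h. IC50 was fitted from the dose-response data as the mean of three independent experiments.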

[12] = system: A-431; experiment: Antiproliferative activity against human A431 cells overexpressing wild-type EGFR after 72 hrs by MTT assay; type: functional, cell-based; conditions: A-431, 72 h

T1 sequence (P00533 whole entry): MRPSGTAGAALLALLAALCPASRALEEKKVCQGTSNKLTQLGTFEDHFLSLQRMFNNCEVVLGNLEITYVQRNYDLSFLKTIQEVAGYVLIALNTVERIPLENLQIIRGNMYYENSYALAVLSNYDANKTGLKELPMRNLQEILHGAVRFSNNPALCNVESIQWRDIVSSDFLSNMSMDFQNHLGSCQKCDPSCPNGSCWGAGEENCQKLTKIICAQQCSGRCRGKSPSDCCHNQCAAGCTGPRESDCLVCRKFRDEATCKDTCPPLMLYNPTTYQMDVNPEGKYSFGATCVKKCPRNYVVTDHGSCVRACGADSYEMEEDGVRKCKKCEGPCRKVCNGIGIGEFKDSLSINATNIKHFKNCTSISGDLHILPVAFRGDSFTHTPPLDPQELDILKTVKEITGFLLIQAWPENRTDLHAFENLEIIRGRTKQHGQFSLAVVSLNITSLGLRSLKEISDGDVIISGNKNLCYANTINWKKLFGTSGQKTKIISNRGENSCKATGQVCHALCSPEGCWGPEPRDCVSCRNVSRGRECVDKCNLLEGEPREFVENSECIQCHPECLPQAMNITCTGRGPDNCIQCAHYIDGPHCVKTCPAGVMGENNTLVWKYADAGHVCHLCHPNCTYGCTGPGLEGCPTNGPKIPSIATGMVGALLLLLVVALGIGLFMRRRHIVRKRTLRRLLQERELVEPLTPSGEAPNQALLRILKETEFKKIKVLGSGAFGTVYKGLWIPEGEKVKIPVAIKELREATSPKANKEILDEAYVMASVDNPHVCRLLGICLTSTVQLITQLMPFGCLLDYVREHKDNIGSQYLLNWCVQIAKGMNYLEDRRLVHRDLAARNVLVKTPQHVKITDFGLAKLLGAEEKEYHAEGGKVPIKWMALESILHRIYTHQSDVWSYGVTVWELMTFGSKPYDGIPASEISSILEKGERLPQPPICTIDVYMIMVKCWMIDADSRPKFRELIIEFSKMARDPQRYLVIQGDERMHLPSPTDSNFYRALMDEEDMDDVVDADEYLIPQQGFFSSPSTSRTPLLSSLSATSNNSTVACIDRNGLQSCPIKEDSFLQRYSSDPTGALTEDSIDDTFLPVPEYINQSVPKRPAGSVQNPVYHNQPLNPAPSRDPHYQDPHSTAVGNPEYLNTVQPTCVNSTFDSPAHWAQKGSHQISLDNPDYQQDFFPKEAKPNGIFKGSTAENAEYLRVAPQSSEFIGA
Chain of Epidermal growth factor receptor (Homo sapiens, UniProt P00533, T790M) (P00533 25-1210 T790M limits assumed): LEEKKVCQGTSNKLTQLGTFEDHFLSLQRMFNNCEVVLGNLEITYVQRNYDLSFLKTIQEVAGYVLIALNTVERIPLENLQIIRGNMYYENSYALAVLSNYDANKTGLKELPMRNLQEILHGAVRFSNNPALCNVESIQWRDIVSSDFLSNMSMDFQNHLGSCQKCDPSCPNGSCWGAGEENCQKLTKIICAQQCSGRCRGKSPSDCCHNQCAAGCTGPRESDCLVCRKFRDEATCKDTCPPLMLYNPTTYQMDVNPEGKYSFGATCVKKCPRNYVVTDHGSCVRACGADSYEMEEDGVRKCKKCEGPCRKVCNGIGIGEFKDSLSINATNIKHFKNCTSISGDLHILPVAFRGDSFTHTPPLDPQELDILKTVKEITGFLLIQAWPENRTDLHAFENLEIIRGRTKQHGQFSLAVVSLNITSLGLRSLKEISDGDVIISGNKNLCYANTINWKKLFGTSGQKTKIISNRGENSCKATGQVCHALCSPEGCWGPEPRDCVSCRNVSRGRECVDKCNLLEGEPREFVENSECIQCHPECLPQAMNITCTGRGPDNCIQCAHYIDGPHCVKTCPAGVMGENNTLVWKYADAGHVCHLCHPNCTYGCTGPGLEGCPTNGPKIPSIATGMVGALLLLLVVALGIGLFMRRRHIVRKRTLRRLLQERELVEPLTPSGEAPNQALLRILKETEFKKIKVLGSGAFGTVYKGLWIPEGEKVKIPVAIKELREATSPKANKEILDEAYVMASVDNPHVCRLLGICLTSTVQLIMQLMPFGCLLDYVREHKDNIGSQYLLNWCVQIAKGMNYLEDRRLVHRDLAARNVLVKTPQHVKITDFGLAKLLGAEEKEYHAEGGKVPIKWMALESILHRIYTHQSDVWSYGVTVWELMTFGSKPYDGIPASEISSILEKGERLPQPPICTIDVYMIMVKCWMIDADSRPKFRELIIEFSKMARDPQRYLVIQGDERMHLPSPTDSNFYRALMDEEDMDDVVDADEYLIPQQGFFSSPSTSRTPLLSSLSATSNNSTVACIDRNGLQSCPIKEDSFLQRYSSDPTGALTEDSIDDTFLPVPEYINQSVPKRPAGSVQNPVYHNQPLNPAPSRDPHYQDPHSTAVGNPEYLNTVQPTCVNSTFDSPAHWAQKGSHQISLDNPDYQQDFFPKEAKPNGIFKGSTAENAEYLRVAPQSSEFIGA
Chain of Epidermal growth factor receptor (Homo sapiens, UniProt P00533, L858R) (P00533 25-1210 L858R limits assumed): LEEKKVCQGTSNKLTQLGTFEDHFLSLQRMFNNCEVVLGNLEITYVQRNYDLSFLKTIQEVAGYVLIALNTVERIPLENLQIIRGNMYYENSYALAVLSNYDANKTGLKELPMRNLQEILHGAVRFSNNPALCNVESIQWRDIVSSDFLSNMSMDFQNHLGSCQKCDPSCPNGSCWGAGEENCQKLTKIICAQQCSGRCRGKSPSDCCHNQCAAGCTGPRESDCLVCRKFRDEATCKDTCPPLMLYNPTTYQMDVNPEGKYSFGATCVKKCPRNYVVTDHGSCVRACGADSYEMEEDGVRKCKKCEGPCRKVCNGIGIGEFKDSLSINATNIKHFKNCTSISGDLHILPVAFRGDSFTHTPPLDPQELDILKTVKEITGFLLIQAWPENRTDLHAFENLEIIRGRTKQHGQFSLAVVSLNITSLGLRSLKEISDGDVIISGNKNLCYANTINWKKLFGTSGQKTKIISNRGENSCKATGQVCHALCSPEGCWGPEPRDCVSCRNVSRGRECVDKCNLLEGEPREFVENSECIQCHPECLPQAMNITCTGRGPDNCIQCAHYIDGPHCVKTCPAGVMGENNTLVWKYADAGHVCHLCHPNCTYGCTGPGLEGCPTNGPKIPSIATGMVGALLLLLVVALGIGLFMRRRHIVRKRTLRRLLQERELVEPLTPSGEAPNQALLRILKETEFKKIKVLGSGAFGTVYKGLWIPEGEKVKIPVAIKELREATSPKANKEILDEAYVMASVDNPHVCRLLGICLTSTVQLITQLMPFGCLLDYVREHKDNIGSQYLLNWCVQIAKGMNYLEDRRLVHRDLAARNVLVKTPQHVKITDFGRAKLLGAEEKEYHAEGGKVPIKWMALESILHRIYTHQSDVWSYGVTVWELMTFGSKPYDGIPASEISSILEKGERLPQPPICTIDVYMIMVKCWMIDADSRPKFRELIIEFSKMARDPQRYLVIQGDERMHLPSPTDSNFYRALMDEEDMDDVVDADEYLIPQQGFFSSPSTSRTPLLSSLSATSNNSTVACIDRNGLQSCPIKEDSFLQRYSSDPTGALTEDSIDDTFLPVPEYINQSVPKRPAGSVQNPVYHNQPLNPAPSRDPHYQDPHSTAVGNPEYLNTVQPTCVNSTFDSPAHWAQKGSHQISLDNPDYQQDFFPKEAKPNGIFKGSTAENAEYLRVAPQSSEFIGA

| IC50 [8] | IC50 [12] | SMILES | IC50 [1] | IC50 [4] | IC50 [11] | further results |
| --- | --- | --- | --- | --- | --- | --- |
| 13.5 µM | 5.3 µM | CN1CCC(COc2cc3ncnc(Nc4ccc(F)c(Cl)c4F)c3cc2NC(=O)[C@H]2COC(=O)N2)CC1 | – | – | – | – |
| 7.65 µM | 11.2 µM | CCOc1cc2ncnc(Nc3ccc(Oc4ccc(C)nc4)c(Cl)c3)c2cc1NC(=O)[C@@H]1COC(=O)N1 | – | – | – | – |
| 10.5 µM | 10.8 µM | CCOc1cc2ncnc(Nc3ccc4c(cnn4Cc4cccc(F)c4)c3)c2cc1NC(=O)[C@@H]1COC(=O)N1 | – | – | – | – |
| > 50 µM | 18.9 µM | CCOc1cc2ncnc(Nc3ccc4c(cnn4Cc4cccc(F)c4)c3)c2cc1NC(=O)[C@H]1COC(=O)N1 | – | – | – | – |
| 12.7 µM | 7.35 µM | CCOc1cc2ncnc(Nc3ccc(OCC4CC4)c(Cl)c3)c2cc1NC(=O)[C@H]1NC(=O)O[C@@H]1C | – | – | – | – |
| 23.3 µM | > 50 µM | CCOc1cc2ncnc(Nc3ccc(OCc4ccccn4)c(Cl)c3)c2cc1NC(=O)[C@@H]1COC(=O)N1 | – | – | – | – |
| 11.1 µM | 14.3 µM | COc1cc2ncnc(Nc3cccc(Br)c3)c2cc1NC(=O)[C@H]1COC(=O)N1 | – | – | – | – |
| 10 µM | 34.9 µM | COc1ccc(Nc2ncnc3cc(OC)c(NC(=O)[C@@H]4COC(=O)N4)cc23)cc1 | – | – | – | – |
| 9.33 µM | 22.8 µM | O=C1N[C@H](C(=O)Nc2cc3c(Nc4ccc(F)c(Cl)c4)ncnc3cc2O[C@H]2CCOC2)CO1 | – | – | – | – |
| 22.1 µM | 25.9 µM | COCCOc1cc2ncnc(Nc3ccc(F)c(Cl)c3)c2cc1NC(=O)[C@@H]1COC(=O)N1 | – | – | – | – |
| 10.8 µM | 13.5 µM | COc1cc2ncnc(Nc3cccc(C(F)(F)F)c3)c2cc1NC(=O)[C@@H]1COC(=O)N1 | – | – | – | – |
| 37.2 µM | > 50 µM | O=C1N[C@@H](C(=O)Nc2cc3c(Nc4ccc(F)c(Cl)c4)ncnc3cc2OCCCN2CCOCC2)CO1 | – | – | – | – |
| > 50 µM | 11 µM | O=C1N[C@@H](C(=O)Nc2cc3c(Nc4ccc(F)c(Cl)c4)ncnc3cc2O[C@H]2CCOC2)CO1 | – | – | – | – |
| > 50 µM | > 50 µM | CCOc1cc2ncnc(Nc3ccc(OCc4ccccn4)c(Cl)c3)c2cc1NC(=O)[C@H]1COC(=O)N1 | – | – | – | – |
| 21.2 µM | 16.8 µM | COc1cc2ncnc(Nc3ccc(F)c(Cl)c3)c2cc1NC(=O)[C@H]1COC(=O)N1 | – | – | – | – |
| > 50 µM | > 50 µM | COCCOc1cc2ncnc(Nc3ccc(F)c(Cl)c3)c2cc1NC(=O)[C@H]1COC(=O)N1 | – | – | – | – |
| 4.95 µM | 15 µM | CCOc1cc2ncnc(N[C@@H](C)c3ccccc3)c2cc1NC(=O)[C@H]1COC(=O)N1 | – | – | – | – |
| 13.6 µM | 12.6 µM | CN1CC[C@H](Oc2cc3ncnc(Nc4ccc(F)c(Cl)c4)c3cc2NC(=O)[C@@H]2COC(=O)N2)C1 | – | – | – | – |

The remaining lines, values behind:

| SMILES | IC50 [8] | IC50 [12] | IC50 [1] | IC50 [4] | IC50 [11] | further results |
| --- | --- | --- | --- | --- | --- | --- |
| COc1cc2ncnc(Nc3ccc(F)c(Cl)c3)c2cc1NC(=O)[C@@H]1COC(=O)N1 | 6.8 µM | 9.2 µM | 0.0263 µM | 0.00106 µM | 0.00031 µM | IC50 [2]: > 100 µM; inhibition [3]: Active; remaining at 24 h, 1 µM [5]: 85.8%; IC50 [6]: 14.9 µM; remaining at 24 h, 1 µM [7]: 97.1%; remaining at 24 h, 1 µM [9]: 89.9%; inhibition [10]: inactive |
| COc1cc2ncnc(Nc3ccc(F)c(Cl)c3)c2cc1NC(=O)[C@H]1NC(=O)O[C@@H]1C | 8.98 µM | 8.65 µM | 0.0402 µM | 0.00198 µM | 0.00035 µM | IC50 [2]: > 50 µM; IC50 [6]: > 50 µM |
| CCOc1cc2ncnc(N[C@@H](C)c3ccccc3)c2cc1NC(=O)[C@@H]1COC(=O)N1 | 15.3 µM | 16.9 µM | > 1 µM | 0.00552 µM | 0.00071 µM | – |
| O=C1N[C@H](C(=O)Nc2cc3c(Nc4ccc(F)c(Cl)c4)ncnc3cc2OCCCN2CCOCC2)CO1 | 12.3 µM | 48.7 µM | 0.0587 µM | 0.00454 µM | 0.00083 µM | – |
| COc1cc2ncnc(Nc3cccc(Br)c3)c2cc1NC(=O)[C@@H]1COC(=O)N1 | 9.08 µM | 7.25 µM | 0.126 µM | 0.00047 µM | 0.00038 µM | IC50 [2]: > 100 µM; IC50 [6]: > 50 µM |
| CCOc1cc2ncnc(Nc3ccc(OCc4cccc(F)c4)c(Cl)c3)c2cc1NC(=O)[C@H]1COC(=O)N1 | 4.75 µM | 4.15 µM | 0.111 µM | 0.00119 µM | 0.00549 µM | IC50 [2]: > 100 µM; IC50 [6]: > 50 µM |
| O=C1N[C@H](C(=O)Nc2cc3c(Nc4ccc(F)c(Cl)c4)ncnc3cc2OCCN2CCCCC2)CO1 | 5.85 µM | 3.5 µM | 0.333 µM | 0.0255 µM | 0.00779 µM | IC50 [2]: > 50 µM; IC50 [6]: 42.9 µM |
| CCOc1cc2ncnc(Nc3ccc(OCc4cccc(F)c4)c(Cl)c3)c2cc1NC(=O)[C@@H]1COC(=O)N1 | 3.87 µM | 3.89 µM | 0.0532 µM | 0.00134 µM | 0.00562 µM | IC50 [2]: > 50 µM; IC50 [6]: 11.6 µM |
| COc1cc2ncnc(Nc3ccc(F)c(Cl)c3)c2cc1NC(=O)[C@@H]1CCC(=O)N1 | > 50 µM | 21.8 µM | – | – | – | – |
| CCOc1cc2ncnc(Nc3ccc(OCC4CC4)c(Cl)c3)c2cc1NC(=O)[C@@H]1COC(=O)N1 | 5.08 µM | 5.05 µM | 0.0808 µM | 0.0378 µM | 0.0521 µM | IC50 [2]: > 100 µM; IC50 [6]: 28.9 µM |
| O=C1N[C@H](C(=O)Nc2cc3c(Nc4ccc(F)c(Cl)c4)ncnc3cc2OCC(F)(F)F)CO1 | > 50 µM | 33.9 µM | – | – | – | – |
| CN1CCC(COc2cc3ncnc(Nc4ccc(F)c(Cl)c4F)c3cc2NC(=O)[C@@H]2COC(=O)N2)CC1 | 21.1 µM | 2.43 µM | – | – | – | – |
| CN1CCOC[C@@H]1COc1cc2ncnc(Nc3ccc(F)c(Cl)c3)c2cc1NC(=O)[C@@H]1COC(=O)N1 | 7.4 µM | 18.7 µM | – | – | – | – |
| CCOc1cc2ncnc(Nc3ccc(OCc4cccc(F)c4)c(Cl)c3)c2cc1NC(=O)[C@H]1NC(=O)O[C@@H]1C | 4.28 µM | 3.36 µM | 0.295 µM | 0.00257 µM | 0.012 µM | IC50 [2]: 30.8 µM; IC50 [6]: 32.9 µM |
